This is a sample that favours compounds with a hit; in the whole collection about 2.6% have one here.
UCH37 inh = inhibitors of human UCH37 deubiquitinase, primary screen, biochemical, Ub-AMC cleavage, fluorescence | 330,000 tested, 0.33% active | inhibition, % (no concentration beside the values) | AID 588478, 2011 | purified proteasome/UCH37 | Ubiquitin carboxyl-terminal hydrolase isozyme L5 (Homo sapiens), Q9Y5K5;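 active = mean inhibition over replicate wells above about 20%, limit read from the data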
Target sequence (Q9Y5K5 whole entry, looked up): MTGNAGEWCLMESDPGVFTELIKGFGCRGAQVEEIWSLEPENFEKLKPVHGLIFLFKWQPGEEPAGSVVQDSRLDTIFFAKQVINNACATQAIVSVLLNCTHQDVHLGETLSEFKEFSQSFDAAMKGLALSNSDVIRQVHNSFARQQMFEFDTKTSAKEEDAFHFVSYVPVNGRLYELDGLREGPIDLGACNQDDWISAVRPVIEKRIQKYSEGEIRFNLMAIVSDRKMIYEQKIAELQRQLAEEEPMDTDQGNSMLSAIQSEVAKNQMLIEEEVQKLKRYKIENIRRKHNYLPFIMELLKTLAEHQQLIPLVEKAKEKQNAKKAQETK
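Assay system: Proteasome-bound UCH37. Buffer or medium: pH 7.4 Tris-HCl (50 mM) with ovalbumin, ATP-MgCl2, DTT. Incubation: 30 min preincubation with enzyme, 25 min cleavage at room temperature. Measured by: fluorescence, ex 355 nm, em 460 nm. Read-out basis: percent inhibition. Control set: wells without proteasome as full block, compound-free enzyme plus substrate as uninhibited.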
SENP8 block-1 = human SENP8 protease inhibitors, primary screen, biochemical, fluorescence, Nedd8 protein substrate, uHTS. Sentrin-specific protease 8 (Homo sapiens), Q96LD8. recombinant SENP8. inhibition, % at 20 µM. 360,000 tested, 0.64% active. AID 602440, 2012; in the data active = inhibition mostly above about 40%, no sharp cut-off; inactive = mostly below about 27%
SENP1 FRET inh = human SENP1 catalytic domain inhibitors, primary screen, biochemical, FRET, uHTS | Sentrin-specific protease 1 (Homo sapiens), Q9P0U3 | recombinant SENP1 catalytic domain, CyPet-SUMO1-YPet FRET cleavage | inhibition, % at 10 µM | 360,000 tested, 0.21% active;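 active = inhibition at least 30% at 10 µM, raw YFP signal under a set limit, fluorescence ratio 0.5 to 1.5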
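Test system: hSENP1 catalytic domain, recombinant; Amount: 20 pM final SENP1 enzyme; Medium: Tris pH 8 buffer plus EDTA, NaCl, BME, BSA, NP40, catalase; Schedule: 50 min enzyme reaction, room temperature, light-protected; Technique: FRET fluorescence in CFP and YFP emission channels; Controls: no-enzyme wells low, DMSO-plus-enzyme wells high control.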
SENP7 block = SENP7 protease inhibitors, primary screen, biochemical, luminescence, uHTS; 330,000 tested, 1.5% active; recombinant SENP7, Z-RLRGG-aminoluciferin luminescence, 40 min; Sentrin-specific protease 7 (Homo sapiens), Q9BQF6; inhibition, % at 5 µM;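 active = inhibition above about 50% at the single test dose, limit read from the data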
SENP6 inh = SENP6 protease inhibitors, primary screen, biochemical, luminescence, uHTS. Sentrin-specific protease 6 (Homo sapiens), Q9GZR1. inhibition, % at 10 µM. 330,000 tested, 1.8% active. Recombinant SENP6 catalytic domain, aminoluciferin luminescence;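 active = inhibition above about 50% at the single tested dose, limit read from the data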
SENP8 block-2 = SENP8 protease inhibitors, primary screen, biochemical, luminescence | Sentrin-specific protease 8 (Homo sapiens), Q96LD8 | AID 2540, 2010 | inhibition, % at 10 µM | 330,000 tested, 1.2% active | purified SENP8, Z-RLRGG-aminoluciferin cleavage; in the data active = inhibition above about 50%
SENP8 conf = SENP8 protease inhibitors, retest, confirmation, biochemical, luminescence, single concentration | inhibition, % at 12.5 µM | 6,200 tested, 40% active | AID 488912, 2010 | Recombinant SENP8, Z-RLRGG-aminoluciferin luminescence, 60 min | shares compounds with SENP7 block;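 active = mean inhibition across replicates above about 50%, limit read from the data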
SENP6 confirm = SENP6 protease inhibitors, confirmation, biochemical, luminescence, single concentration; inhibition, % at 12.5 µM; recombinant SENP6, Z-RLRGG-aminoluciferin luminescence; shares compounds with SENP7 block; 6,200 tested, 58% active; AID 488915, 2010
SENP7 confirm = SENP7 protease inhibitors, retest, confirmation, biochemical, luminescence, single concentration; shares compounds with SENP7 block; recombinant SENP7, Z-RLRGG-aminoluciferin luminescence, 40 min; inhibition, % at 12.5 µM; 6,200 tested, 69% active; AID 488917, 2010
Casp3 SENP sel = caspase-3 protease inhibitors, confirmation, selectivity assay for SENP inhibitor project, biochemical, single concentration. shares compounds with SENP7 block. purified caspase-3, Z-DEVD-aminoluciferin luminescence, 60 min. inhibition, % at 12.5 µM. 6,200 tested, 60% active. AID 488918, 2010;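 active = mean inhibition above about 50%, limit read from the data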
SENP luc ctr = counter-screen for SENP inhibitors: luminescence interference. shares compounds with SENP7 block. inhibition, % at 12.5 µM. Pre-incubated SENP8/Z-RLRGG-aminoluciferin, luciferase luminescence interference. 6,200 tested, 39% active. AID 488919;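 active = mean inhibition above about 50% when retested at one dose, limit read from the data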
A number is an active result.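 The calls were made as follows, unless noted: active = mean inhibition above about 50% in the one-dose retest (limit read from the data); inactive = the rest.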

`Nc1c(C(=O)NCc2ccco2)c2nc3ccccc3nc2n1Cc1ccc(F)cc1` gave UCH37 inh inactive, SENP8 block-1 inactive, SENP1 FRET inh inactive, SENP7 block 54.1, SENP6 inh 88.6, SENP8 block-2 74.7, SENP8 conf inactive, SENP6 confirm inactive, SENP7 confirm inactive, Casp3 SENP sel inactive and SENP luc ctr inactive.
For O=C(c1ccc2nc(-c3ccco3)c(-c3ccco3)nc2c1)N1CCC2(CC1)OCCO2 the results were UCH37 inh inactive, SENP8 block-1 inactive, SENP1 FRET inh inactive, SENP7 block inactive, SENP6 inh 81.9, SENP8 block-2 inactive, SENP8 conf inactive, SENP6 confirm inactive, SENP7 confirm inactive, Casp3 SENP sel inactive and SENP luc ctr inactive.
CCC(C)N1C(=O)NC(=O)C2(Cc3c(ccc4ccccc34)N(C)C2)C1=O (stereo not drawn) was read as UCH37 inh inactive, SENP8 block-1 inactive, SENP1 FRET inh inactive, SENP7 block inactive, SENP6 inh 75.6, SENP8 block-2 inactive, SENP8 conf inactive, SENP6 confirm inactive, SENP7 confirm inactive, Casp3 SENP sel inactive and SENP luc ctr inactive.
Screening CC(=NOC(=O)N(C)C)c1ncc(C(F)(F)F)cc1N1CCOCC1 returned UCH37 inh inactive.
`O=C1NC(=O)N(Cc2ccc(F)cc2)C(=O)/C1=C\c1ccc(N2CCCC2)cc1` gave UCH37 inh inactive, SENP8 block-1 inactive, SENP1 FRET inh inactive, SENP7 block inactive, SENP6 inh inactive and SENP8 block-2 inactive.
`Cc1c(C=NO)c2ccccc2n1C` gave UCH37 inh inactive.
For CN1C(=O)C(=Cc2ccc(N3CCOCC3)c([N+](=O)[O-])c2)C(=O)N(C)C1=O the results were UCH37 inh inactive, SENP7 block inactive, SENP6 inh inactive and SENP8 block-2 inactive.
Screening COc1ccc(Cn2c(N)c(C(=O)NCc3ccco3)c3nc4ccccc4nc32)cc1 returned UCH37 inh inactive, SENP8 block-1 inactive, SENP1 FRET inh inactive, SENP7 block inactive, SENP6 inh 57.7, SENP8 block-2 inactive, SENP8 conf inactive, SENP6 confirm inactive, SENP7 confirm inactive, Casp3 SENP sel inactive and SENP luc ctr inactive.
`COC(COC(N)=O)C1=C(N2CC2)C(=O)C(C)=C(N2CC2)C1=O` (stereo not drawn) gave SENP8 block-1 inactive and SENP1 FRET inh inactive.
Fc1cccc(F)c1-c1nc(-c2ccc(Cl)cc2)no1 was read as UCH37 inh inactive, SENP8 block-1 inactive, SENP1 FRET inh inactive, SENP7 block 61.2, SENP6 inh 71.2, SENP8 block-2 65.0, SENP8 conf inactive, SENP6 confirm 65.9, SENP7 confirm 63.4, Casp3 SENP sel inactive and SENP luc ctr inactive.

Source: PubChem (several laboratories)
